Reference: ChEMBL document CHEMBL3414463, “Discovery of potent and selective 8-fluorotriazolopyridine c-Met inhibitors” (J Med Chem, 2015)

Legend:
[1] = Drug metabolism in mouse liver microsomes assessed as formation of (S)-2-(6-(1-(8-fluoro-6-(3-methylisoxazol-5-yl)-[1,2,4]triazolo[4,3-a]pyridin-3-yl)ethyl)quinolin-3-yloxy)ethanol in presence of NADPH by LC-MS/MS method; assay type: ADME
Summary of the method: (§1)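 Compound incubated with NADPH in mouse, rat, dog, monkey or human liver microsomes. Metabolites were identified by accurate mass spectrometry and MS/MS, and selected ion chromatograms were used to build metabolite profiles.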

[2] = Oral bioavailability in Sprague-Dawley rat at 2 mg/kg; assay type: ADME, organism-based; settings: in vivo
Summary of the method: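 Male Sprague-Dawley rats given 2.0 mg/kg orally in 2% (w/v) hydroxypropylmethylcellulose, 1% (w/v) Tween 80 in water, pH 2.2 (adjusted with HCl or MSA). Some inhibitors instead used 10% (v/v) dimethylacetamide in the same vehicle.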

[3] = test system: Mus musculus; assay: Inhibition of human recombinant HGF-stimulated c-Met autophosphorylation in Balb/c mouse assessed as relative phospho c-Met level at 10 mg/kg, po administered as single dose and measured 3 hrs before mouse sacrifice by electrochemiluminescence immunoassay; assay type: functional; parameters: scale not given: the % may be the effect or the level left
Summary of the method: (§2)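 Mice received a single 10 mg/kg oral dose. Human recombinant HGF (12 μg) was given IV at 1, 3, 6, 9, 12 or 24 h postdose, and liver was harvested 5 min later. Liver phospho-c-Met was measured by electrochemiluminescent immunoassay. Mean ± SD, n = 3; ANOVA with Bonferroni/Dunn test versus HGF control.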

[4] = Drug metabolism in monkey liver microsomes assessed as formation of (S)-2-(6-(1-(8-fluoro-6-(3-methylisoxazol-5-yl)-[1,2,4]triazolo[4,3-a]pyridin-3-yl)ethyl)quinolin-3-yloxy)ethanol in presence of NADPH by LC-MS/MS method; assay type: ADME, Macaca mulatta; settings: rhesus monkey; summary of the method: as §1
[5] = test system: Liver microsome; assay: Drug metabolism in human liver microsomes assessed as formation of (S)-2-(6-(1-(8-fluoro-6-(3-methylisoxazol-5-yl)-[1,2,4]triazolo[4,3-a]pyridin-3-yl)ethyl)quinolin-3-yloxy)ethanol in presence of NADPH by LC-MS/MS method; assay type: ADME; summary of the method: as §1
[6] = Half life in Sprague-Dawley rat at 0.25 mg/kg, iv; assay type: ADME, organism-based; parameters: dose 0.25 mg/kg, route intravenous; settings: in vivo
[7] = Drug metabolism in monkey liver microsomes assessed as formation of (S)-2-(6-(1-(8-fluoro-6-(3-methylisoxazol-5-yl)-[1,2,4]triazolo[4,3-a]pyridin-3-yl)ethyl)quinolin-3-yloxy)acetic acid in presence of NADPH by LC-MS/MS method; assay type: ADME, Macaca mulatta; settings: rhesus monkey; summary of the method: as §1
[8] = test system: Liver microsome; assay: Drug metabolism in human liver microsomes assessed as formation of (S)-2-(6-(1-(8-fluoro-6-(3-methylisoxazol-5-yl)-[1,2,4]triazolo[4,3-a]pyridin-3-yl)ethyl)quinolin-3-yloxy)acetic acid in presence of NADPH by LC-MS/MS method; assay type: ADME; summary of the method: as §1
[9] = test system: Mus musculus; assay: Inhibition of human recombinant HGF-stimulated c-Met autophosphorylation in Balb/c mouse assessed as relative phospho c-Met level at 10 mg/kg, po administered as single dose and measured 9 hrs before mouse sacrifice by electrochemiluminescence immunoassay; assay type: functional; parameters: scale not given: the % may be the effect or the level left; summary of the method: as §2
[10] = test system: Liver microsome; assay: Drug metabolism in rat liver microsomes assessed as formation of (S)-2-(6-(1-(8-fluoro-6-(3-methylisoxazol-5-yl)-[1,2,4]triazolo[4,3-a]pyridin-3-yl)ethyl)quinolin-3-yloxy)ethanol in presence of NADPH by LC-MS/MS method; assay type: ADME; summary of the method: as §1
[11] = test system: Mus musculus; assay: Inhibition of human recombinant HGF-stimulated c-Met autophosphorylation in Balb/c mouse assessed as relative phospho c-Met level at 10 mg/kg, po administered as single dose and measured 6 hrs before mouse sacrifice by electrochemiluminescence immunoassay; assay type: functional; parameters: scale not given: the % may be the effect or the level left; summary of the method: as §2
[12] = test system: Rattus norvegicus; assay: Clearance in Sprague-Dawley rat at 0.25 mg/kg, iv; assay type: ADME, organism-based; parameters: dose 0.25 mg/kg, route intravenous; settings: in vivo
[13] = molecular target: T1, Hepatocyte growth factor receptor (Homo sapiens, UniProt P08581); assay: Inhibition of HGF-stimulated c-Met autophosphorylation in serum starved human PC3 cells pre-incubated for 1 hr followed by human recombinant HGF stimulation for 10 mins by quantitative electrochemiluminescence immunoassay; assay type: cell-based, PC-3
T1 sequence (P08581 whole entry): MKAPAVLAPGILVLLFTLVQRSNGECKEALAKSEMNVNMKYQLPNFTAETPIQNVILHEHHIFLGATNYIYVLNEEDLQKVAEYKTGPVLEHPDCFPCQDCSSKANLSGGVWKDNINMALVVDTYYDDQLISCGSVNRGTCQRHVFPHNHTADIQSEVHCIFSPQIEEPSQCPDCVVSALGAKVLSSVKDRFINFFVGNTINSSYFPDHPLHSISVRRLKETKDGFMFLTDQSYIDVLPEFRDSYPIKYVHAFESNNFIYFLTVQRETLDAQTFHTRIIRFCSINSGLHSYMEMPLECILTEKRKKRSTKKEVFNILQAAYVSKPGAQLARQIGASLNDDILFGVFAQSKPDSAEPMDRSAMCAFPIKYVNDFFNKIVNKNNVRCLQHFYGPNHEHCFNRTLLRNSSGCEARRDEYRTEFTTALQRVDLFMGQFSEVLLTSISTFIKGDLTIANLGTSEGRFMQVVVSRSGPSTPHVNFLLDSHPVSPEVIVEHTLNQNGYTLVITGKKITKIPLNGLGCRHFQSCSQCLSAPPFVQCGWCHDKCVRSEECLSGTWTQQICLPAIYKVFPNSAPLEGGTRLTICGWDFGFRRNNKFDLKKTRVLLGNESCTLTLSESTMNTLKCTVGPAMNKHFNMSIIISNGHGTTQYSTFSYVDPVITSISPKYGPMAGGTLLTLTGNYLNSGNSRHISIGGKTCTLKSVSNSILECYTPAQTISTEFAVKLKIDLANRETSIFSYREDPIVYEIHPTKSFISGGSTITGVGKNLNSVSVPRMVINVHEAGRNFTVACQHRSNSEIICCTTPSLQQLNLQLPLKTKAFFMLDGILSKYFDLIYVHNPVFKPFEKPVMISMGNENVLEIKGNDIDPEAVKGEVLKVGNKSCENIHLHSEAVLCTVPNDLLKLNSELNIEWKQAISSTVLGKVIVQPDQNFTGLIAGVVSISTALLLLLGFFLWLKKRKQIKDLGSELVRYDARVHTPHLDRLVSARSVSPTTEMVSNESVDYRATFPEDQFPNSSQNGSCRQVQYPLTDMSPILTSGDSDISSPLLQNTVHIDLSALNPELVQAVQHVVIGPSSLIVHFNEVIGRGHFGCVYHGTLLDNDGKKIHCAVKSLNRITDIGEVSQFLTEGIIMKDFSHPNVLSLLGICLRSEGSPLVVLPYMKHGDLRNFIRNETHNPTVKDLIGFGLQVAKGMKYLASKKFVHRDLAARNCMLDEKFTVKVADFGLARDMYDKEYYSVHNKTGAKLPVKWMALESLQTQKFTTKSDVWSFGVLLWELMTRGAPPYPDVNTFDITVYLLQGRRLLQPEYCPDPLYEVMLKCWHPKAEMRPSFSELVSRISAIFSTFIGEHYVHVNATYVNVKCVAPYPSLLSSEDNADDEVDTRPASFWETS
Summary of the method: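 Serum-starved PC-3 cells (plated in high-glucose DMEM/10% FBS, then 16 h in low-glucose DMEM with 0.1% BSA) were treated with a 10-point inhibitor dilution for 1 h at 37 °C. Cells were then stimulated with 200 ng/mL recombinant human HGF for 10 min and lysed. Phospho-c-Met was captured with biotinylated anti-c-Met and 4G10 by electrochemiluminescence. IC50, n ≥ 2.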

[14] = test system: Liver microsome; assay: Unbound clearance rat liver microsomes at 1 uM in presence of NADPH by LC-MS/MS method; assay type: ADME
Summary of the method: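 Aliquots were taken at 0, 10, 20, 30 and 40 min, quenched with an equal volume of acetonitrile, centrifuged and analysed by LC/MS/MS.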

[15] = molecular target: T1, Hepatocyte growth factor receptor; assay: Inhibition of recombinant c-Met kinase domain (unknown origin) incubated for 30 mins using gastrin peptide substrate by HTRF assay
[16] = Drug metabolism in mouse liver microsomes assessed as formation of (S)-2-(6-(1-(8-fluoro-6-(3-methylisoxazol-5-yl)-[1,2,4]triazolo[4,3-a]pyridin-3-yl)ethyl)quinolin-3-yloxy)acetic acid in presence of NADPH by LC-MS/MS method; assay type: ADME; summary of the method: as §1
[17] = test system: Liver microsome; assay: Drug metabolism in dog liver microsomes assessed as formation of (S)-2-(6-(1-(8-fluoro-6-(3-methylisoxazol-5-yl)-[1,2,4]triazolo[4,3-a]pyridin-3-yl)ethyl)quinolin-3-yloxy)acetic acid in presence of NADPH by LC-MS/MS method; assay type: ADME, Canis lupus familiaris; summary of the method: as §1
[18] = Volume of distribution at steady state in Sprague-Dawley rat at 0.25 mg/kg, iv; assay type: ADME, organism-based; parameters: dose 0.25 mg/kg, route intravenous; settings: in vivo, read-out: Vdss
Summary of the method: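 Male Sprague-Dawley rats were given a single IV dose of 0.25 mg/kg. The vehicle was DMSO, or for some compounds 20% (w/v) hydroxypropyl β-cyclodextrin in water adjusted to pH 3.5 with MSA. NC marks cases where the terminal disposition rate constant could not be characterized for lack of slope.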

[19] = test system: Mus musculus; assay: Inhibition of human recombinant HGF-stimulated c-Met autophosphorylation in Balb/c mouse assessed as relative phospho c-Met level at 10 mg/kg, po administered as single dose and measured 1 hr before mouse sacrifice by electrochemiluminescence immunoassay; assay type: functional; parameters: scale not given: the % may be the effect or the level left; summary of the method: as §2
[20] = test system: Mus musculus; assay: Inhibition of human recombinant HGF-stimulated c-Met autophosphorylation in Balb/c mouse assessed as relative phospho c-Met level at 10 mg/kg, po administered as single dose and measured 24 hrs before mouse sacrifice by electrochemiluminescence immunoassay; assay type: functional; parameters: scale not given: the % may be the effect or the level left; summary of the method: as §2
[21] = test system: Mus musculus; assay: Inhibition of human recombinant HGF-stimulated c-Met autophosphorylation in Balb/c mouse assessed as relative phospho c-Met level at 10 mg/kg, po administered as single dose and measured 12 hrs before mouse sacrifice by electrochemiluminescence immunoassay; assay type: functional; parameters: scale not given: the % may be the effect or the level left; summary of the method: as §2
[22] = test system: Liver microsome; assay: Drug metabolism in rat liver microsomes assessed as formation of (S)-2-(6-(1-(8-fluoro-6-(3-methylisoxazol-5-yl)-[1,2,4]triazolo[4,3-a]pyridin-3-yl)ethyl)quinolin-3-yloxy)acetic acid in presence of NADPH by LC-MS/MS method; assay type: ADME; summary of the method: as §1
[23] = test system: Rattus norvegicus; assay: AUC (0 to infinity) in Sprague-Dawley rat at 0.25 mg/kg, iv; assay type: ADME, organism-based, Plasma; parameters: dose 0.25 mg/kg, route intravenous, time infinity; settings: in vivo
[24] = test system: Liver microsome; assay: Drug metabolism in dog liver microsomes assessed as formation of (S)-2-(6-(1-(8-fluoro-6-(3-methylisoxazol-5-yl)-[1,2,4]triazolo[4,3-a]pyridin-3-yl)ethyl)quinolin-3-yloxy)ethanol in presence of NADPH by LC-MS/MS method; assay type: ADME, Canis lupus familiaris; summary of the method: as §1
[25] = test system: Liver microsome; assay: Drug level in human liver microsomes treated with 5-(8-Fluoro-3-(1-(3-methoxyquinolin-6-yl)ethyl)[1,2,4]-triazolo[4,3-a]pyridin-6-yl)-3-methylisoxazole assessed as compound formation in presence of NADPH by LC-MS/MS method; assay type: ADME; summary of the method: as §1
[26] = Drug level in monkey liver microsomes treated with 5-(8-Fluoro-3-(1-(3-methoxyquinolin-6-yl)ethyl)[1,2,4]-triazolo[4,3-a]pyridin-6-yl)-3-methylisoxazole assessed as compound formation in presence of NADPH by LC-MS/MS method; assay type: ADME, Macaca mulatta; settings: rhesus monkey; summary of the method: as §1

COCCOc1cnc2ccc([C@H](C)c3nnc4c(F)cc(-c5cc(C)no5)cn34)cc2c1
Drug metabolism [1]: metabolite_detected | bioavailability [2]: 46% | Activity [3]: 99% | Drug metabolism [4]: metabolite_detected | Drug metabolism [5]: metabolite_detected | half-life [6]: 4.2 h | Drug metabolism [7]: metabolite_detected | Drug metabolism [8]: metabolite_detected | Activity [9]: 64% | Drug metabolism [10]: metabolite_detected | Activity [11]: 94% | CL [12]: 9.5 mL/min/kg | IC50 [13]: 5 nM | CL free [14]: 417 mL/min/kg | IC50 [15]: 1 nM | Drug metabolism [16]: metabolite_detected | Drug metabolism [17]: metabolite_detected | Vd [18]: 4.9 L/kg | Activity [19]: 96% | Activity [20]: 27% | Activity [21]: 47% | Drug metabolism [22]: metabolite_detected | AUC [23]: 3.1 µM·h | Drug metabolism [24]: metabolite_detected

COc1cnc2ccc([C@H](CO)c3nnc4c(F)cc(-c5cc(C)no5)cn34)cc2c1
Drug metabolism [25]: metabolite_detected | Drug metabolism [26]: metabolite_detected
